# Source: PubChem BioAssay
# The source made the active and inactive calls.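 How the source made its calls, unless noted: active means viability at or under a set limit in both replicates, limit being median viability minus 3 SD (cut at about 48% in these data, passing the limit was not always enough); inconclusive means at or under the limit in just one replicate; inactive means at or above the limit in both replicates.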
# Legend:
# [1] = reduced viability of SK-BR-3 breast cancer cells – cell-based, 24 h, human, pilot screen (AID 572;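 active means viability at or below 10% of carrier control in both of two separate runs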;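 further: compound exposure lasted between 18 and 24 h rather than exactly 24 h; 100% = carrier-treated control wells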); conditions: SK-BR-3 viability, CellTiter-Glo luminescence, at 10 µM, stronger effect = lower value
# [2] = HUVEC growth inhibition – cell-based, human, primary screen (AID 575;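 active means viability at or below 30% in both replicate assays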;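 further: 100% = median of untreated cell wells with 0.1% DMSO on each plate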); conditions: HUVEC proliferation, CellTiter-Glo luminescence, 72 h; at 10 µM; stronger effect = lower value
# In short: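 material = primary HUVEC, no more than 12 passages | input = 1250 cells per well | controls = vehicle and MePR control wells | measured by = CTG luminescence | times = 72 h compound incubation | format = collagen-coated 384-well format | read-out = % viability vs DMSO wells | doses = single 10 µM dose, 0.1% DMSO, from 5x medium stock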
# [3] = H69AR cell proliferation blockers – human, duplicate replicates, primary screen (AID 580); conditions: H69AR lung tumor cells viability, ATP luminescence, 72 h; at 10 µM; stronger effect = lower value;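 further: 100% = mean luminescence of untreated wells and 0% = no signal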
# [4] = MRP1 drug-resistance reversers in H69AR cells – cell-based, doxorubicin co-treatment, pilot screen (AID 601;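 active means viability loss from added drug above about 55%, and viability with drug at most 40%, in both replicates, limit read from the data, passing the limit was not always enough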); conditions: CellTiter-Glo, 72 h, at 10 µM; for differential viability (reversal): stronger effect = higher value
# [5] = yeast transport mutant growth inhibition pilot in 384-well plates, post-Golgi transport modulator project (AID 636; in the data active means inhibition above about 31%); conditions: absorbance 615 nm, about 18 h, stronger effect = higher value
# [6] = growth suppression of yeast trafficking mutant, preliminary HTS, modulators of trafficking downstream of Golgi apparatus project, 1536-format plate, OD 615 nm (AID 637; in the data active means inhibition above about 30%); conditions: yeast transport mutant growth, absorbance 615 nm, 18 h; stronger effect = higher value
# [7] = H69AR cells + 2 uM doxorubicin, measured here: viability with 2 uM doxorubicin, stronger effect = lower value
# [8] = H69AR cells, compound alone cytotoxicity
Compound,viability [1],viability [2],viability [3],differential viability (reversal) ([4]; H69AR cells + 2 uM doxorubicin),"viability [4, 7]","viability [4, 8]",inhibition [5],inhibition [6]
CCn1c(SCC(=O)c2ccc(C)cc2)nnc1-c1ccoc1C,89% (inactive),114% (inactive),108% (inactive),8.75% (inactive),99.2%,108%,-5.14% (inactive),0.36% (inactive)
c1cc2c(cc1Nc1nc(-c3ccc4c(c3)OCO4)cs1)OCCO2,97% (inactive),72.6% (inactive),90.5% (inactive),-8.93% (inactive),99.4%,90.5%,-4.19% (inactive),-10% (inactive)
CC(C)CC(c1nnnn1C(C)(C)C)N1CCN(C2CCCC2)CC1 (stereo unspecified),101% (inactive),96.6% (inactive),95.2% (inactive),10.4% (inactive),84.8%,95.2%,-7.33% (inactive),2.91% (inactive)
CCOC(=O)c1cnc2c(OC)cccc2c1N1CCN(c2ccc(OC)cc2)CC1,124% (inactive),66.1% (inactive),79.6% (inactive),20.9% (inactive),58.7%,79.6%,-3.38% (inactive),0.63% (inactive)
CC(C)(Oc1ccc(Cl)cc1)C(=O)NCc1ccncc1,111% (inactive),105% (inactive),94.2% (inactive),5.47% (inactive),88.7%,94.2%,-6.89% (inactive),-12.2% (inactive)
O=C(NCCCN1CCCC1=O)c1cccnc1,135% (inactive),113% (inactive),89.2% (inactive),0.48% (inactive),88.7%,89.2%,-4.25% (inactive),3.09% (inactive)
CCOC(=O)C(C(C)=O)c1nc(C)nc2c1nnn2Cc1ccccc1Cl (stereo unspecified),58% (inactive),71.7% (inactive),79.4% (inactive),-9.73% (inactive),89.1%,79.4%,1.08% (inactive),-2.18% (inactive)
CCn1c(SCC(=O)Nc2cc(NC(C)=O)ccc2OC)nnc1-c1ccccn1,93% (inactive),89.6% (inactive),94.1% (inactive),8.36% (inactive),85.8%,94.1%,-1.51% (inactive),2.1% (inactive)
Cn1cnc2c1c(=O)[nH]c(=O)n2C,108% (inactive),85.7% (inactive),96.1% (inactive),-0.7% (inactive),96.8%,96.1%,-0.91% (inactive),6.33% (inactive)
O=c1c2cc3ccccc3n2cnn1Cc1ccccc1F,100% (inactive),57.9% (inactive),11.3% (active),-36.1% (inactive),47.4%,11.3%,-1.95% (inactive),2.3% (inactive)
COc1ccc(CN2C(=O)[C@@H]3C(c4ccc(F)cc4)=NO[C@@H]3C2=O)cc1,91% (inactive),114% (inactive),89.1% (inactive),3.49% (inactive),85.6%,89.1%,-6.62% (inactive),1.64% (inactive)
Cc1cc(S(=O)(=O)N(Cc2ccccc2)Cc2ccc(N(C)C)cc2)ccc1-n1cnnn1,81% (inactive),84.3% (inactive),84% (inactive),-3.54% (inactive),87.6%,84%,-8.24% (inactive),-2.36% (inactive)
COc1ccccc1C(=O)N1CCN(C(=O)COc2cccc(C)c2)CC1,101% (inactive),113% (inactive),88.6% (inactive),2.75% (inactive),85.9%,88.6%,-7.84% (inactive),-0.73% (inactive)
Cc1cccc(NC(=O)c2cc(NC(=O)c3ccco3)ccc2Cl)n1,101% (inactive),77.2% (inactive),95.4% (inactive),0.16% (inactive),95.3%,95.4%,-1.56% (inactive),7.21% (inactive)
O=C(CN1C(=O)CCS(=O)(=O)c2ccccc21)Nc1cccc(F)c1,115% (inactive),115% (inactive),106% (inactive),9.57% (inactive),96.5%,106%,3.65% (inactive),-1.09% (inactive)
Nc1ccc(S(=O)(=O)c2ccc(N)cc2)cc1,95% (inactive),85.9% (inactive),106% (inactive),19.4% (inactive),87.1%,106%,-2.21% (inactive),5.17% (inactive)
Clc1ccc(-n2nnnc2Sc2ncnc3sccc23)cc1,123% (inactive),5.51% (active),1.29% (active),-0.27% (inactive),1.56%,1.29%,20.6% (inactive),65.5% (active)
O=C(NC1CCCC1)C(NS(=O)(=O)c1cccc2nsnc12)c1ccccc1 (stereo unspecified),116% (inactive),103% (inactive),79% (inactive),-2.47% (inactive),81.5%,79%,-8.08% (inactive),8.18% (inactive)
Brc1ccc2[nH]c3nc(SCCN4CCOCC4)nnc3c2c1,100% (inactive),89.8% (inactive),87% (inactive),10.9% (inactive),76.2%,87%,2.21% (inactive),11.6% (inactive)

Compound,viability [1],viability [2],viability [3],differential viability (reversal) ([4]; H69AR cells + 2 uM doxorubicin),"viability [4, 7]","viability [4, 8]",inhibition [5],inhibition [6]
O=C(CN(C1CCCCC1)S(=O)(=O)c1ccccc1)NCc1cccnc1,83% (inactive),103% (inactive),96% (inactive),3.4% (inactive),92.6%,96%,-6.76% (inactive),-0.55% (inactive)
CCc1nnc(NC(=O)CSc2nnc(-c3ccccc3OC)n2-c2ccccc2)s1,77% (inactive),108% (inactive),85.2% (inactive),-1.85% (inactive),87%,85.2%,-1.73% (inactive),-1.45% (inactive)
CCCCNC(=O)OCCNC(=O)NC,98% (inactive),95.9% (inactive),98.1% (inactive),7.46% (inactive),90.7%,98.1%,-4.05% (inactive),-5.45% (inactive)
Clc1ccccc1CN1CCc2sccc2C1,95% (inactive),78.2% (inactive),99% (inactive),19.9% (inactive),79.1%,99%,1.95% (inactive),8.17% (inactive)
Cc1cc(C)nc(SCc2nnc(SCC(=O)Nc3ncc(C)s3)n2Cc2ccco2)n1,91% (inactive),97.1% (inactive),90.4% (inactive),7.87% (inactive),82.6%,90.4%,-7.87% (inactive),-5.09% (inactive)
CC(=O)Nc1ccc(S(=O)(=O)NCc2csc(-c3cccnc3)n2)cc1,97% (inactive),101% (inactive),97.6% (inactive),-4.67% (inactive),102%,97.6%,-1.69% (inactive),1.8% (inactive)
Cc1cc(C(=O)CSc2nnc(-c3ccccc3)n2C)c(C)n1C,83% (inactive),107% (inactive),95.5% (inactive),-3% (inactive),98.5%,95.5%,1.78% (inactive),0.73% (inactive)
CC(C)C[C@H](NC(=O)Nc1cccc(C(F)(F)F)c1)C(=O)O,115% (inactive),98.1% (inactive),106% (inactive),14.6% (inactive),91.8%,106%,-4.25% (inactive),-0.81% (inactive)
Cc1c(C(=O)NCc2ccccn2)sc2nc(-c3ccc(F)cc3)cn12,119% (inactive),89.4% (inactive),95.4% (inactive),13.1% (inactive),82.3%,95.4%,-3.12% (inactive),3.77% (inactive)
COCCCn1c(=N)c(C(=O)NCC2CCCO2)cc2c(=O)n3cccc(C)c3nc21 (stereo unspecified),62% (inactive),93% (inactive),98.7% (inactive),5.39% (inactive),93.3%,98.7%,-6.8% (inactive),2.18% (inactive)
CC(N)C12CC3CC(C1)CC(C(C)N)(C3)C2 (stereo unspecified),87% (inactive),110% (inactive),101% (inactive),11.4% (inactive),89.4%,101%,-3.6% (inactive),-4.18% (inactive)
CCC(C)NCC(O)COCc1ccc(Cl)cc1 (stereo unspecified),89% (inactive),101% (inactive),99.7% (inactive),11.5% (inactive),88.2%,99.7%,0.52% (inactive),-4.59% (inactive)
CCOC(=O)C1C2C=CC3(CN(Cc4ccco4)C(=O)C13)O2 (stereo unspecified),97% (inactive),95.6% (inactive),96.5% (inactive),6.86% (inactive),89.7%,96.5%,-6.99% (inactive),1.45% (inactive)
CS(=O)(=O)N1CCCC(C(=O)N2CCOCC2)C1 (stereo unspecified),97% (inactive),108% (inactive),98.3% (inactive),4.13% (inactive),94.2%,98.3%,-2.6% (inactive),-1.15% (inactive)
O=C(CCC1COc2ccccc2O1)NCC1COc2ccccc2O1 (stereo unspecified),125% (inactive),103% (inactive),87.8% (inactive),4.35% (inactive),83.4%,87.8%,-6.3% (inactive),4.68% (inactive)
c1coc(-c2nnc(-c3cccs3)o2)c1,106% (inactive),110% (inactive),102% (inactive),14% (inactive),87.9%,102%,-5.33% (inactive),0% (inactive)
CCOC(=O)c1[nH]c(CSc2nnc(-c3ccncc3)n2CCOC)c(C(=O)OCC)c1C,94% (inactive),96.7% (inactive),94.8% (inactive),4.23% (inactive),90.6%,94.8%,-5.19% (inactive),1.31% (inactive)
CCOC(=O)Cc1csc(NC(=O)CSc2nnc(C3CC3)n2C)n1,95% (inactive),107% (inactive),97.9% (inactive),6.36% (inactive),91.5%,97.9%,-5.81% (inactive),-3.82% (inactive)
